Test results: paper PMC11605122 (Nature Communications, 2024)

Columns and labels:
BAT, eWAT, iWAT = assay: UCP1 and TH protein; type: in vivo, mouse
brown adipocytes [1] = assay: fatty acid oxidation in brown adipocytes; type: cell-based, mouse; conditions: G49, brown adipocytes
Procedure, shortened: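 Palmitate oxidation to CO2 and to acid-soluble material (acyl-carnitine, Krebs cycle intermediates, acetyl-CoA) was measured in primary hepatocytes or differentiated brown adipocytes, with or without 500 nM test compound.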

plasma adiponectin = type: in vivo, mouse; conditions: DIO mice, 24 h post-injection
Procedure, shortened: (§1)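 Plasma ALT was read with Reflotron strips and plasma TGs by colorimetric assay. Serum FGF21 and plasma adiponectin and insulin were measured by ELISA.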

BAT skin temperature = type: in vivo, mouse
plasma TGs = type: in vivo, mouse; conditions: DIO mice, G49, time course
Procedure, shortened: as §1

BAT explants = assay: OCR in BAT explants; type: in vivo, mouse; conditions: BAT explants of mice treated with G49 for 3 days
Procedure, shortened: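 BAT explants came from DIO mice given test compound or vehicle for 72 h. OCR was run as a Seahorse Mito Stress assay with 2 µM oligomycin A, 2 µM FCCP, then 10 µM rotenone plus 10 µM antimycin. OCR (pmol/min) came from O2 tension over time.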

[2] = test system: POMC neurons, arcuate nucleus; assay: cFos-positive POMC neurons in ARC; type: in vivo, mouse; conditions: DIO mice
Procedure, shortened: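 Brain slices were blocked 2 h at RT in PBS with 1% BSA and 0.1% Triton X-100. They were incubated overnight at 4 °C with anti-POMC and anti-c-Fos, then with secondary antibodies in 1% BSA/PBS for 2 h at RT, protected from light.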

liver Cd11b+Ly6g+ cells = assay: liver neutrophils; type: in vivo, mouse; conditions: DIO mice, G49
Procedure, shortened: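 Liver non-parenchymal cells underwent ACK red-cell lysis (5 min, RT) and were washed in HBSS. They were stained 20 min at RT with CD45-FITC, CD11b-PECy7 and Ly6G-PE, then acquired on a FACSCanto II.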

brown adipocytes [3] = assay: lipolysis in brown adipocytes; type: cell-based, mouse; conditions: G49, brown adipocytes, 500 nM, 4 h
[4] = test system: primary mouse hepatocytes; assay: fatty acid oxidation and Cpt1a in primary mouse hepatocytes; type: cell-based; conditions: 500 nM G49, 16 h
Procedure, shortened: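 Primary hepatocytes came from non-fasted male C57BL/6J mice fed HFD for 12 weeks, with or without in vivo treatment, by two-step collagenase perfusion. Cells were spun at 60 × g, purified on isotonic Percoll (1:1) at 230 × g and seeded on collagen. They were cultured 24 h at 37 °C, 5% CO2 before exposure to the test compound.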

[5] = F4/80 and TH immunostaining of eWAT; type: in vivo, mouse; conditions: G49, 6 h
[6] = test system: mouse adipocytes from eWAT; assay: lipolysis; type: cell-based; conditions: isolated adipocytes from eWAT, 500 nM G49, 4 h
plasma/serum FGF21 = type: in vivo, mouse; conditions: DIO mice, G49
Procedure, shortened: as §1

[7] = peptide concentration in plasma; type: in vivo, mouse; conditions: DIO mice, 24 h post-injection, 100 nmol/kg s.c., n = 5; cAMP bioassay
Procedure, shortened: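 Plasma activity was read in a cAMP assay on CHO cells expressing human GLP-1R, in HBSS pH 7.4 with 25 mM HEPES, 0.1% BSA and 0.5 mM IBMX. Serial dilutions were run in duplicate for 30 min at RT with HTRF detection. Standards were reference peptide spiked into 0.2% (final) naïve plasma. Sample ratio = sample EC50/reference EC50; concentration = known top concentration/ratio.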

[8] = test system: eWAT stromal vascular fraction; assay: immune cell populations in eWAT SVF; type: in vivo, mouse
Procedure, shortened: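 eWAT was digested, stopped with EDTA, filtered at 100 µm and red cells lysed in ACK. The SVF was stained 20 min at RT in FACS buffer (1 mM EDTA, 25 mM HEPES, 1% FBS in PBS) with a panel including CD45, CD11b, F4/80, Ly6G, CD11c, CD206, SiglecF, T/NK markers and IL-4, or isotype controls. Acquisition was on a FACSCanto II.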

[9] = FGF21Alb-KO mice, G49 plus recombinant murine FGF21

Sequence: HSQGTFTSDYSKYLEEEAVRLFIC (40 kDa PEG) WLMNT-amide acetate salt [G49]
- UCP1 protein (BAT, eWAT, iWAT; Adipoq−/− mice, G49): no increase in UCP1 protein levels was found
- UCP1 expression in BAT (BAT, eWAT, iWAT; DIO mice, G49 + ATGLi, 72 h): suppression of G49 effects on UCP1 expression and BAT temperature
- UCP1 protein in BAT (BAT, eWAT, iWAT; DIO mice, G49 + GCGRant): did not present an increase in UCP1 protein levels
- UCP1 and TH protein in BAT (BAT, eWAT, iWAT; DIO mice, G49, 1 week): increase in thermogenic-related genes (Cpt1b, Dio2, CoxIVi1, Ucp1, Th, Fgf21) and protein levels of UCP1 and TH in BAT
- UCP1 protein in BAT (BAT, eWAT, iWAT; FGF21Alb-KO mice, G49, 1 week): a lower effect of G49 in increasing in UCP1 protein levels in BAT
- UCP1 protein in BAT (BAT, eWAT, iWAT; [9]): markedly increased UCP1 protein levels and BAT temperature
- UCP1 and TH protein (BAT, eWAT, iWAT; eWAT, G49, 1 week): higher UCP1 and TH protein content
- UCP1 protein (BAT, eWAT, iWAT; iWAT, G49, 1 week): a similar improvement was found
- Cpt1b expression and FAO (brown adipocytes [1]): increased Cpt1b gene expression and FAO
- plasma adiponectin, early (plasma adiponectin): increase in adiponectin was observed as early as 24 h post-injection
- BAT temperature (BAT skin temperature; Adipoq−/− mice, G49): G49-mediated increase in BAT temperature was reduced
- BAT temperature (BAT skin temperature; DIO mice, G49 + ATGLi, 72 h): suppression of G49 effects on UCP1 expression and BAT temperature
- BAT temperature (BAT skin temperature; [9]): markedly increased UCP1 protein levels and BAT temperature
- BAT activation (BAT skin temperature; UCP1−/− mice, G49, 1 week): no features of BAT activation were found
- circulating TGs (plasma TGs): reached maximal levels at 24 h and decreased to basal levels at 48 h post-G49 treatment
- basal and maximal respiration (BAT explants): increased basal and maximal respiration in BAT explants
- activated POMC neurons, 1 week ([2]; G49, 1 week): percentage of activated POMC neurons was reduced
- cFos-positive POMC neurons, early ([2]; G49, after first injection): increase in cFos-positive POMC neurons
- hepatic neutrophil infiltration (liver Cd11b+Ly6g+ cells): an increase in hepatic neutrophil infiltration
- lipolysis (brown adipocytes [3]): up-regulated lipolysis
- Cpt1a mRNA and FAO [4]: increased Cpt1a mRNA levels and FAO
- F4/80 and TH positive immune cells [5]: F4/80 and Tyrosine Hydroxylase (TH) positive immune cells were found in some eWAT areas
- glycerol and FFA release [6]: increased glycerol and FFA release
- liver Fgf21 expression and FGF21 plasma levels (plasma/serum FGF21): reached significant increases at 12 h post-first G49 dose
- peptide plasma level [7]: 121.7 ± 12.88 nM
- eWAT beiging signature ([8]; DIO mice, G49 + ATGLi, 6 h): absence of the eWAT beiging signature
- beige immune signature of SVF ([8]; DIO mice, G49 + GCGRant, 6 h): loss of the beige immune signature of the SVF
- Cd206+/Cd11c+ ratio in neutrophils ([8]; SVF of eWAT, G49, 6 h): increased the Cd206^+/Cd11c^+ ratio
- M2 and M1 macrophages ([8]; SVF of eWAT, G49, 6 h): increase in M2 (Cd206^+) subpopulation, concomitantly with a decrease in M1 (Cd11c^+) cells
- eosinophils (SiglecF+/Cd11b+/Cd11c−) ([8]; SVF of eWAT, G49, 6 h): infiltration of eosinophils
- neutrophil infiltration (Cd11b+Ly6g+) ([8]; SVF of eWAT, G49, 6 h): reduction in neutrophil infiltration
